{"data": "Assay results of several laboratories", "target": "Fibroblast growth factor receptor 1 (FGFR1, Homo sapiens, UniProt P11362)", "note": "Compare with care: the assays were run in different laboratories."}
{"SMILES": "CNC(=O)Nc1ccc2c(c1)CC[C@@]21OC(=O)N(CC(=O)N(Cc2ccc(F)cc2)[C@@H](C)C(F)(F)F)C1=O", "read-out": "cell-free assay", "method": "competition with immobilised ligand", "tested at": "1 µM", "remaining binding [%]": 82}
{"SMILES": "O=C(c1ccc(Nc2ncc(Cl)c(-c3ccc(Cl)s3)n2)cc1)N1CCC(N2CCCC2)CC1", "read-out": "binding", "method": "competition with immobilised ligand", "tested at": "1 µM", "remaining binding [%]": 12}
{"SMILES": "C[C@H]1CCN(c2nccc(-c3cnn4ncccc34)n2)C1", "read-out": "binding", "tested at": "1 µM", "remaining binding [%]": 100}
{"SMILES": "O=C(O)[C@H]1[C@H](Cn2nnc3ccccc3c2=O)CC[C@@H]1C(=O)c1ccc(OCCC2CCOCC2)cc1", "read-out": "cell-free assay", "method": "competition with immobilised ligand", "tested at": "1 µM", "remaining binding [%]": 98}
{"SMILES": "N[C@H]1CCN(c2nccc(-c3cnn4ncccc34)n2)C1", "read-out": "binding", "tested at": "1 µM", "remaining binding [%]": 100}
{"SMILES": "COc1ncc2cc3ccccc3nc2c1C#N", "read-out": "cell-free assay", "method": "competition with immobilised ligand", "tested at": "5 µM", "remaining binding [%]": 73}
{"SMILES": "C=CC(=O)N1CCC(C(=O)NCC(=O)N2CCN(c3nc(-c4cnc(N)nc4C(F)F)nc(N4CCOCC4)n3)CC2)CC1", "read-out": "binding", "method": "competition with immobilised ligand", "tested at": "1 µM", "remaining binding [%]": 100}
{"SMILES": "CC1=C(C#N)[C@@H](c2ccc3[nH]nc(C)c3c2)C(C#N)=C(c2ccc(Cl)cc2)N1", "read-out": "cell-free assay", "method": "competition with immobilised ligand", "tested at": "1 µM", "remaining binding [%]": 86.6}
{"SMILES": "c1cncc(-c2cccc(Nc3nccc(NC4CCCCC4)n3)c2)c1", "read-out": "binding", "method": "competition with immobilised ligand", "tested at": "10 µM", "remaining binding [%]": 14}
{"SMILES": "CN(CCCC(F)(F)F)c1nccc(-c2cnn3ncccc23)n1", "read-out": "binding", "tested at": "1 µM", "remaining binding [%]": 46}
{"SMILES": "CN(C)C(=O)Cn1cc(-c2nc([C@@](C)(c3ccc(-c4cnc(N)nc4)cc3)C3CC3)no2)cn1", "read-out": "cell-free assay", "method": "competition with immobilised ligand", "tested at": "1 µM", "remaining binding [%]": 95}
{"SMILES": "O=C(NCCCN1CCOCC1)c1ccc(Nc2ncc(Cl)c(-c3ccc(Cl)s3)n2)cc1", "read-out": "binding", "method": "competition with immobilised ligand", "tested at": "1 µM", "remaining binding [%]": 27}
{"SMILES": "FC(F)(F)Oc1cccc(-c2cnc3ccc(-c4ccncc4)nn23)c1", "read-out": "cell-free assay", "method": "competition with immobilised ligand", "tested at": "5 µM", "remaining binding [%]": 72}
{"SMILES": "O=C1CCc2cc(Nc3cc(OC4CCOCC4)c([N+](=O)[O-])cc3Cl)ccc2N1", "read-out": "cell-free assay", "method": "competition with immobilised ligand", "tested at": "1 µM", "remaining binding [%]": 93}
{"SMILES": "CC1CCCN1c1nccc(-c2cnn3ncccc23)n1 (stereo not shown)", "read-out": "binding", "tested at": "1 µM", "remaining binding [%]": 100}
{"SMILES": "COc1cnc(Nc2cccc(S(N)(=O)=O)c2)nc1N1CCN(c2ccccc2)C(=O)C1", "read-out": "binding", "method": "competition with immobilised ligand", "tested at": "1 µM", "remaining binding [%]": 83}
{"SMILES": "CN(C)c1ncnc(-c2ccc3nc(Nc4cc(CN5CCN(C(=O)CC(F)(F)F)CC5)ccn4)[nH]c3c2)c1Cl", "read-out": "cell-free assay", "method": "competition with immobilised ligand", "tested at": "1 µM", "remaining binding [%]": 100}
{"SMILES": "Cc1cnn2ncc(-c3ccnc(N(C)C)n3)c2c1", "read-out": "binding", "tested at": "1 µM", "remaining binding [%]": 100}
{"SMILES": "O=C(NCCCN1CCOCC1)c1ccc(Nc2nccc(-c3cc4ccccc4s3)n2)cc1", "read-out": "binding", "method": "competition with immobilised ligand", "tested at": "1 µM", "remaining binding [%]": 88}
{"SMILES": "F[C@@H]1CCN(c2nccc(-c3cnn4ncccc34)n2)C1", "read-out": "binding", "tested at": "1 µM", "remaining binding [%]": 87}
{"SMILES": "COc1cccc(CNC(=O)c2nc3scc(COCc4ccc(C(=O)O)cc4)c3c(=O)[nH]2)c1", "read-out": "cell-free assay", "method": "competition with immobilised ligand", "tested at": "1 µM", "remaining binding [%]": 86.5}
{"SMILES": "O=C(NCC1CCOCC1)c1n[nH]cc1NC(=O)c1c(F)cccc1F", "read-out": "binding", "method": "competition with immobilised ligand", "tested at": "1 µM", "remaining binding [%]": 100}
